# Most compounds without a hit are left out; they make up all but 1.9% or so of the library.
# Env fusion inh = HIV envelope-mediated fusion inhibition; HeLa-JRFL Env/CEM21 cell fusion, luciferase; inhibition, % at 12.3 µM; actives 1.1% (n = 360,000); AID 651610;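 active means mean replicate inhibition score of at least 50 and every replicate individually at or above 50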;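 further: 0% = plate neutral controls and 100% = maraviroc near 300 nM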
# Rtt109 HAT inh = blocks Candida albicans Rtt109/Vps75 acetyltransferase activity. Q5AAJ8. purified Rtt109/Vps75, ThioGlo CoA-SH fluorescence, 4 h. inhibition, % at 34.9 µM. actives 0.16% (n = 330,000). AID 540336;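 active means inhibition of at least 50% in every replicate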
# Target sequence (Q5AAJ8 whole entry, looked up): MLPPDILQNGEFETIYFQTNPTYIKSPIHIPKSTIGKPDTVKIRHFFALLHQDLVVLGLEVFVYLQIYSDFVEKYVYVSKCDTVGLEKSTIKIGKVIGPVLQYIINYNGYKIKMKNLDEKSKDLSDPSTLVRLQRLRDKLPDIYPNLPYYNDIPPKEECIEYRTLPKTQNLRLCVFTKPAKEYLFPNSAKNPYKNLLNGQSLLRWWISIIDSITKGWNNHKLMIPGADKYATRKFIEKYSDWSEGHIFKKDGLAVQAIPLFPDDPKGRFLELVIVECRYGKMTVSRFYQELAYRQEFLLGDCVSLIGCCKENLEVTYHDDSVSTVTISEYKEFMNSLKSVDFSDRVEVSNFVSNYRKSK
# N-glyco inh = blocks N-linked glycosylation in D54 reporter cells; reporter increase, % at 12.5 µM; AID 588692; D54 ERlucT glycosylation luciferase reporter, 24 h; percent of 100 nM tunicamycin response; actives 0.23% (n = 360,000);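 active means mean luciferase reporter signal, scaled so untreated is 0 and the glycosylation-blocking control 100, at or above a set limit in every replicate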;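 further: luciferase carries N-glycosylation sites so blocking glycosylation raises the light; 0% = median of neutral control wells and 100% = median of 100 nM tunicamycin wells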
# SR-BI HDL uptake = mouse SR-BI HDL lipid transfer inhibition | Q61009 | ldlA[mSR-BI] CHO cells, DiI-HDL uptake fluorescence, 3 h | inhibition, % at 12.5 µM | actives 0.96% (n = 320,000);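 active means mean replicate inhibition of at least 70% and a set share of replicates each scoring 70 or more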;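 further: 0% = median of neutral control wells and 100% = median of positive control wells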
# PglD inh = inhibitors of Campylobacter jejuni PglD acetyltransferase. purified PglD enzyme, DTNB colorimetric CoA detection. inhibition, % at 12.5 µM. actives 0.098% (n = 360,000). AID 602405; in the data active means inhibition above about 16%, passing the limit was not always enough
# SR-BI uptake up = enhances SR-BI lipid uptake from DiI-HDL; CHO ldlA[mSR-BI] cells, DiI-HDL uptake fluorescence, 3 h; 100 = double the neutral-control signal; activation, % at 12.5 µM; actives 0.096% (n = 320,000); AID 504775;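 active means mean replicate activation of at least 60% and every replicate at or above 60%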;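 further: 0% = median plate neutral-control signal and 100% = twice that signal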
#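 system = CHO ldlA[mSR-BI] cells, LDL receptor-null, SR-BI overexpressing | medium = Ham's F12 with 0.5% BSA, HEPES 25 mM, pH 7.4 | probe or stimulus = DiI-HDL 10 µg/mL | compound dosing = single-point compound dose | incubation = compound exposure 3 h, 37 °C | technique = DiI fluorescence, bottom read | read-out = cell-associated DiI fluorescence as measure of HDL uptake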
# Numbers without * were called inactive; ? = inconclusive; . = no result shown; [ ] = remark or other dose.
SMILES,Env fusion inh,Rtt109 HAT inh,N-glyco inh,SR-BI HDL uptake,PglD inh,SR-BI uptake up
CCN(C[C@H]1N[C@@](CC)(C(=O)OC)[C@H]2C(=O)N(Cc3ccccc3)C(=O)[C@@H]12)C(=O)Nc1ccc(C)cc1,55.9*,0.3,2.2,31.7,1.8,-31.7
Cc1cc(C)nc(SCC(=O)OC(C)C(=O)Nc2ccccc2)n1 (stereo not given),-22.2,-4.0,0.7,-62.1,4.6,62.1*
COc1ccc(CCNC(=O)N2c3ccccc3Sc3ccccc32)cc1,74.6*,6.9,-8.0,.,0.7,.
COc1cc(Br)cc(/C=C/c2ccc3cccc(O)c3n2)c1O,-9.7,-4.9,17.9,91.3*,0.2,-91.3
C[C@@H]1CN([C@@H](C)CO)C(=O)c2cc(NC(=O)CCCN(C)C)ccc2O[C@@H](C)CCCCO[C@@H]1CN(C)C,7.9[16.7 µM],.,.,.,.,.
CCOC(=O)/C=C(\C)Sc1cc(=O)oc2ccccc12,23.2,17.4,25.1*,0.2,-0.1,-0.2
O=C(N[C@H]1CC[C@H](CC(=O)N2CCCCC2)O[C@H]1CO)c1ccc2c(c1)OCO2,-5.9[16.7 µM],.,.,.,-0.1,.
Cn1c(-c2ccccc2)c(/C=N/NC(=O)c2cccnc2)c2ccccc21,-17.8,-69.0,46.9*,41.5,.,-41.5
COc1ccccc1NC(=O)Nc1nc(CC(=O)NCc2c(F)cccc2F)cs1,-153.3,-5.2,0.7,71.8*,-4.0,-71.8
CC1CCN(c2nc(CN3CCCCC3)nc3scc(-c4ccccc4)c23)CC1,10.6,61.0*,-4.4,-11.9,2.1,11.9
C[C@H]1CN([C@@H](C)CO)C(=O)c2cc(NC(=O)CCN3CCOCC3)ccc2O[C@H]1CN(C)C,.,.,.,.,11.6,.
COC(=O)C[C@@H]1CC[C@@H]2[C@H](COc3ccc(NS(=O)(=O)c4ccc(F)cc4)cc3C(=O)N2C)O1,-10.3[16.7 µM],.,.,.,-1.0,.
CC(=O)Nc1ccc2c(c1)-c1ccc(F)cc1C2,-21.4,12.0,0.6,-6.1,.,6.1
COC(=O)c1cc(NC(=S)Nc2cc(Cl)cc(Cl)c2)cc(C(=O)OC)c1,-3.0,-1.9,-6.5,85.8*,.,-85.8
CC(=O)NC(CC(=O)NC1CCCc2ccccc21)c1ccccc1 (stereo not given),-11.0,57.4*,2.3,.,5.7,.
Cc1ccccc1NC(=O)CCN1C(=O)c2ccccc2C1=O,-14.9,-13.0,1.8,2.5,-0.3,-2.5
CO[C@@H]1CN(C)C(=O)c2cc(NC(C)=O)ccc2OC[C@H](C)N(C(=O)c2ccccc2F)C[C@H]1C,.,.,.,.,-2.5,.
Cc1ccc(C(C(=O)NC2CCCC2)N(Cc2ccc(F)cc2)C(=O)c2snc(C(N)=O)c2N)o1 (stereo not given),64.8*,0.2,-3.6,12.5,-7.7,-12.5
c1ccc(Cn2nnnc2C(c2ccccn2)N2CCN(c3ccccc3)CC2)cc1 (stereo not given),.,6.1,-0.9,-5.4,-1.3,5.4
COc1ccc(C(=O)c2sc(Nc3ccccc3)nc2N)cc1OC,-18.3,-10.6,33.3*,66.4,-6.3,-66.4
O=C(CSC1=NCCN1)Nc1ccccc1[N+](=O)[O-],-5.4,0.2,1.2,?,.,-72.4
CC(=O)c1c(C)[nH]c(C(=O)Nc2ccc(S(=O)(=O)N(C)C)cc2)c1C,-7.1,-5.3,8.6,-2.3,1.4,2.3
O=C(Nc1ccc(-c2csc(Nc3ccc(Cl)cc3)n2)cc1)c1cccc(C(F)(F)F)c1,30.6,.,.,.,.,.
CCOc1ccccc1NC(=O)Nc1ccsc1C(=O)OC,-12.4,-0.6,-0.8,78.6*,-2.9,-78.6
COc1ccc2oc(=N)c(C(=O)Nc3ccccc3Cl)cc2c1,-65.1,6.0,-10.1,71.8*,-5.3,-71.8
SMILES,Env fusion inh,Rtt109 HAT inh,N-glyco inh,SR-BI HDL uptake,PglD inh,SR-BI uptake up
C[C@H](CO)N1C[C@H](C)[C@@H](CN(C)S(=O)(=O)c2ccc(F)cc2)Oc2ccc(NS(=O)(=O)c3ccccc3)cc2CC1=O,32.4[16.7 µM],.,.,.,-2.7,.
O=C(Nc1ccccc1)c1ccc(S(=O)(=O)N2CCC(C(=O)O)CC2)cc1,15.5,-3.8,0.3,-7.9,0.1,7.9
CNC[C@@H]1OCCCC[C@@H](C)Oc2ccc(NS(=O)(=O)c3ccccc3)cc2C(=O)N([C@H](C)CO)C[C@@H]1C,2.9[16.7 µM],.,.,.,7.7,.
O=C(NNC(=O)c1ccccc1OCc1ccccc1)c1ccccc1O,52.0,-10.4,-5.8,113.9*,5.2,-113.9
CC(=O)c1c(C)[nH]c(C(=O)Nc2cccc(S(=O)(=O)N3CCCC3)c2)c1C,1.2,15.8,17.8,73.7*,-3.3,-73.7
NC(CCc1ccccc1)c1csc(Nc2ccccn2)n1 (stereo not given),84.8*,.,-2.0,.,-0.6,.
COc1cccc(S(=O)(=O)N[C@H]2CC[C@@H](CCN)O[C@@H]2CO)c1,68.0*[16.7 µM],.,.,.,-0.3,.
CC(OC(=O)c1ccc(Cl)nc1)C(=O)NC1CCCC1 (stereo not given),.,6.4,-1.1,-412.1,4.8,412.1*
O=C(CNc1cccc(S(=O)(=O)N2CCCCC2)c1)Nc1cccc(F)c1,5.2,9.9,-3.7,-16.3,4.0,16.3
Cc1ccc(C(=O)OCC(=O)Nc2nc(-c3ccccc3)cs2)cc1NC(=O)c1ccco1,-12.9,0.5,1.1,83.5*,-6.7,-83.5
Cc1ccc2oc(C(=O)NCc3ncc(C)[nH]3)c(C)c2c1,13.0,-1.2,28.7*,-21.2,1.1,21.2
C[C@H]1O[C@@H](n2cc(F)c(=O)[nH]c2=O)[C@H](O)[C@@H]1O,-15.2,9.4,-0.5,-17.9,2.1,17.9
C[C@@H]1CN([C@@H](C)CO)C(=O)c2ccccc2-c2ccccc2CO[C@H]1CN(C)CC1CC1,9.6[16.7 µM],.,.,.,-2.6,.
COc1cc2c(cc1OC)/C(=C/C(=O)c1cccc([N+](=O)[O-])c1)NCC2,1.7,1.0,-0.8,69.1,-8.6,-69.1
C[C@@H](NC(=O)C[C@@H]1C=C[C@@H](NC(=O)C2CCOCC2)[C@@H](CO)O1)c1ccccc1,7.1[16.7 µM],.,.,.,-0.1,.
O=C(COc1ccc(C(=O)c2ccccc2)cc1)NC1CCCCCC1,6.6,3.0,-5.0,-25.6,.,25.6
Cc1ccc(C)c(NC(=O)C2(C)CC3c4ccccc4C2c2ccccc23)c1 (stereo not given),.,4.5,-2.0,.,-4.4,.
COCCNC(=O)C(c1ccc(O)cc1)N(Cc1ccccc1)C(=O)CCC(=O)Nc1ccccn1 (stereo not given),-9.8,58.2*,1.3,.,-4.1,.

# High-throughput results from PubChem.
